Most compounds without a hit are left out; they make up all but 3.4% or so of the library.
M1 PAM = human M1 muscarinic receptor positive allosteric modulators, primary screen, CHO-K1 cells, Fluo-8 calcium fluorescence, 1536-well. CHO-K1 hM1, ACh EC20; 0% = ACh EC20, 100% = maximal ACh. activation, % at 3 µM. 0.088% of 360,000 active. AID 588819, 2011; in the data active = activation above about 19%, passing the limit was not always enough
M1 antag = human M1 muscarinic receptor antagonists, primary screen, CHO-K1 cells, Fluo-8 calcium fluorescence, 1536-well; 1.3% of 360,000 active; Muscarinic acetylcholine receptor M1 (Homo sapiens), P11229; AID 588852, 2011; inhibition, % at 3 µM; CHO-K1 hM1, ACh EC80 antagonist;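 active = percent inhibition above its own plate's cutoff, namely the mean of that plate's compound wells plus 3 SD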;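 also: peak over basal fluorescence ratio during 140 s after agonist addition; 0% = ACh EC80 plus DMSO and 100% = DMSO alone without agonist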
CHRM1 agonist = human M1 muscarinic receptor agonists, primary screen, Fluo-8 calcium fluorescence, CHO-K1 cells, HTS | Muscarinic acetylcholine receptor M1 (Homo sapiens), P11229 | CHO-K1 hM1, agonist mode; 0% DMSO, 100% acetylcholine EC100 | activation, % at 3 µM | 0.33% of 360,000 active;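 active = activation above the run's mean compound activation plus 3 SD, cut at about 16% in these data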;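 also: peak over basal fluorescence ratio within a 140 s kinetic read after compound addition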
TAAR1 agonist = human TAAR1 agonists, primary screen, Fluo-8 calcium fluorescence, CHO RD-HGA16 cells; 0.99% of 360,000 active; activation, % at 3 µM; vehicle wells 0%, saturating PEA agonist 100%; Trace amine-associated receptor 1 (Homo sapiens), Q96RJ0;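 active = activation above the mean activation of all test compounds in the run plus 3 SD, cut at about 38% in these data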
Target sequence (Q96RJ0 whole entry, looked up): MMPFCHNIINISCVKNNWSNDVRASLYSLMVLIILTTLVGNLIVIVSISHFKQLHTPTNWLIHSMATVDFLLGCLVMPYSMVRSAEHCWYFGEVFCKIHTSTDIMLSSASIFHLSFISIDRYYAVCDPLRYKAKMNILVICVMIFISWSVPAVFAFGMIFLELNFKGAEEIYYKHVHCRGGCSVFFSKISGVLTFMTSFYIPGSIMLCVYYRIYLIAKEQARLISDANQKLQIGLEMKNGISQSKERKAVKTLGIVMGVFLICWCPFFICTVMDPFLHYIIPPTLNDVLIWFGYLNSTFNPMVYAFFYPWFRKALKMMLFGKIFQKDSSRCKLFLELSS
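Benchmarks: low control DMSO, high control PEA (EC100); System: CHO RD-HGA16 cells carrying human TAAR1 plus Gα16; Detection: Fluo-8 fluorescence, 5 s baseline then 140 s kinetic read; Schedule: 17-24 h plating, Fluo-8 75 min 37 °C, 30 min RT; Read-out basis: % activation from peak over basal fluorescence ratio, DMSO-to-PEA scaled.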
TAAR1 antag = human TAAR1 antagonists, primary screen, Fluo-8 calcium fluorescence, CHO RD-HGA16 cells; 1.5% of 360,000 active; antagonist; Trace amine-associated receptor 1 (Homo sapiens), Q96RJ0; inhibition, % at 3 µM;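 active = inhibition above a per-plate cutoff, the mean inhibition of test compounds on that plate plus 3 SD, cut at about 49% in these data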;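 also: 0% = DMSO plus EC80 beta-PEA response and 100% = DMSO alone without agonist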
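Material: RD-HGA16 CHO cells with stable hTAAR1 and Gα16; Dosing: single nominal final test compound concentration of 3 µM; Schedule: seeding 17-24 h prior, 75-min 37 °C, 30-min RT dye loading; Detection: kinetic Fluo-8 calcium fluorescence measurement; Measure: % inhibition from peak post-agonist over basal fluorescence ratio; Benchmarks: vehicle and agonist controls.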
* hit, by the source's call; · = no result shown.

SMILES | M1 PAM | M1 antag | CHRM1 agonist | TAAR1 agonist | TAAR1 antag
Cc1cc(Oc2cccnc2)ccc1NC(=O)Cc1cn(C)c2ccccc12 | · | · | · | 1.9 | 0.5
C=CC(=O)Nc1ccc(CN2C(=O)N(c3c(Cl)c(OC)cc(OC)c3Cl)Cc3cnc(NCCCCN(CC)CC)nc32)cc1 | -29.5 | 38.8* | -11.0 | · | ·
CN1CCCCCC1=Nc1ccccc1C#N | -15.7 | 26.6* | -5.8 | 6.2 | 5.6
CC(C)n1nnnc1C1c2ccccc2C(=O)N1Cc1ccco1 (stereo unspecified) | · | · | · | 1.0 | -13.4
COc1ccc(C2CC(=O)c3c(O)cc(O)cc3O2)cc1O (stereo unspecified) | -17.8 | 28.4* | -2.2 | 3.3 | 1.5
Cc1ccc2cc(CN(Cc3ccc4c(c3)OCO4)Cc3nnnn3Cc3ccco3)c(=O)[nH]c2c1 | 9.2 | -10.3 | -3.8 | 6.7 | 46.7
CC(c1ccccc1)n1c(N2CCNCC2)nc2c1c(=O)[nH]c(=O)n2C (stereo unspecified) | 3.4 | 69.5* | 1.5 | 5.8 | -6.5
O=C(NCCC(=O)N1CCN(c2ccccc2O)CC1)c1ccc(Br)cc1 | 22.4* | -34.7 | 1.3 | 0.8 | -11.6
Cc1cc2nc(-c3nnnn3C3CCCCC3)c(=O)[nH]c2cc1C | · | · | · | 0.9 | -4.9
O=C(C[n+]1cc(-c2ccccc2)n2c1CCCCC2)c1ccc(Cl)cc1 | 5.0 | -6.7 | -9.5 | 4.2 | 5.3
CCCN(CCC)Cc1cc(=O)oc2ccccc12 | · | · | · | 1.7 | 15.9
C=CCC[C@@H](Cc1ccc(F)cc1)C(=O)OC[C@H](Cc1c[nH]c2ccccc12)NC(=O)[C@@H](CC=C)CC(=O)N[C@H](CO)Cc1ccccc1 | 4.4 | 3.8 | -4.7 | 14.5 | 55.0*
CC(=NNc1nc2ccccc2s1)c1ncccn1 | 2.2 | 4.2 | 4.7 | 49.0* | 74.2*
CCOC(=O)C1CCN(S(=O)(=O)c2ccc(Cl)nc2)CC1 | -8.7 | 28.1* | -4.1 | 0.9 | -7.4
Cc1ccccc1-c1cc(C(=O)Nc2sc(C)c(C)c2C(N)=O)c2ccccc2n1 | -2.5 | 14.3 | 5.5 | 18.0 | 50.2*
Cc1cc([N+](=O)[O-])nn1CCCC(=O)Nc1c(C)n(C)n(-c2ccccc2)c1=O | -14.1 | 30.6* | -4.4 | 1.0 | -17.2
COC(=O)c1c(-c2ccc(OC)cc2)c2c(c3c4cc(F)ccc4n(S(=O)(=O)c4ccc(C)cc4)c13)C(=O)N(C)C2 | · | · | · | -0.9 | -12.6
c1ccc(Nc2ccc3c4c(cccc24)CC3)cc1 | -10.3 | 52.4* | 42.5* | 23.3 | 38.3
CN1CCc2cccc3c2C1Cc1ccc(O)c(O)c1-3 (stereo unspecified) | -3.4 | -19.7 | 8.2 | 1.3 | 7.9
COCCCNC(=O)C[C@H]1C[C@@]2(C(=O)OC)C(=C[C@H](C(C)(C)C)O[C@@H]2C)N(CCC2=CCCCC2)C1=O | · | · | · | -1.7 | -6.6
COC(=O)C1CCCCN1C(=O)c1cc(COc2cccc3cnccc23)on1 (stereo unspecified) | -14.9 | 42.9* | 0.9 | 10.0 | 11.4
Cc1ccc2nc(N)nnc2c1 | 11.1 | -17.4 | 0.8 | 1.3 | -28.7
COC(=O)[C@]12C[C@H](CC(=O)NCc3ccccc3)C(=O)N(CCC3=CCCCC3)C1=C[C@H](COCc1ccccc1)O[C@@H]2C | · | · | · | 0.3 | -10.6
Cc1ccccc1NC(=O)Cc1nc(COC(=O)/C=C/c2ccc(F)cc2)cs1 | -3.8 | 2.7 | -3.9 | 3.0 | 33.2
COc1ccc(CCN2CCCC(CN(C)Cc3cccc(OC)c3)C2)cc1 (stereo unspecified) | -10.9 | 3.3 | -8.3 | 4.8 | -0.4
SMILES | M1 PAM | M1 antag | CHRM1 agonist | TAAR1 agonist | TAAR1 antag
CC(C)C(C)NC(=O)CN1C(=O)NC(C)(c2ccc3ccccc3c2)C1=O (stereo unspecified) | 8.7 | -7.3 | 2.9 | 4.0 | -12.3
CCCCCCCCN1C(=O)[C@@H](CC(=O)NCc2ccc(OC)c(OC)c2)C[C@@]2(C(=O)OC)C1=C[C@H](C(C)(C)C)O[C@@H]2C | · | · | · | -1.6 | -38.6
Cc1ccc(C(=O)N(Cc2nnc(-c3ccccc3Cl)o2)C2CC2)o1 | 3.8 | -11.8 | -6.6 | 4.1 | -6.6
COC(=O)C1=C(C)N(C)C(=NCc2ccc(OC)cc2)NC1c1ccc(Cl)cc1 (stereo unspecified) | · | · | · | 6.5 | -10.7
C[C@@H]1C=CCCO[C@]12C(=O)N(CC1CC1)c1cccc(Br)c12 | · | · | · | 3.2 | -5.9
Cc1ccnc(NC(=O)C2CCN(S(=O)(=O)c3ccc(Cl)c(C(F)(F)F)c3)CC2)c1 | 6.5 | -6.7 | 1.6 | 1.1 | -37.1
Clc1ccc(-c2c[n+](Cc3ccc(Cl)cc3Cl)c3n2CCCCC3)cc1 | -20.8 | 47.8* | -7.0 | 1.7 | -23.7
O=C(CNC(=O)c1ccccc1)NCCc1ccc(O)c(O)c1 | 31.0* | -2.9 | -3.8 | 1.6 | -21.9
Cc1cc(NCCc2c[nH]c3ccccc23)ccc1Nc1cccnc1 | · | · | · | 5.0 | -7.0
CCOC(=O)C1CCCN(C(=O)CCCn2nnnc2CN2CCOCC2)C1 (stereo unspecified) | -20.2 | 4.1 | 48.7* | 39.6* | 22.0
COc1ccc(NS(=O)(=O)c2ccc(N3CCCCC3)c(N)c2)cc1 | -12.9 | 35.7* | -0.6 | 20.4 | 15.2
O=C(NC(c1ccc(Cl)cc1)c1ccsc1)C1CCN(Cc2cccc(Cl)c2)CC1 (stereo unspecified) | -9.4 | 9.7 | -2.1 | 10.4 | 41.2
COC(=O)c1cc2c(c3c4cc(OC)ccc4n(S(=O)(=O)c4cccc(C)c4)c13)C(=O)N(Cc1ccccc1OC)C2 | · | · | · | -0.8 | -42.4
CCS(=O)(=O)N1Cc2ccccc2CC1C(=O)Nc1ncc(C)s1 (stereo unspecified) | 7.8 | -0.4 | -3.8 | 10.1 | 1.6
S=C(Nc1ccc(Oc2ccccc2)cc1)NC1CCCCCC1 | -24.3 | 28.6* | -5.1 | 4.9 | 24.2
COc1ccccc1CNc1nc(NCCNC(C)=O)c2sccc2n1 | 4.5 | -19.1 | -7.6 | 2.2 | -4.4
COc1cccc(NC(=O)Nc2ccc3c(c2)N(C)C(=O)CS3)c1 | -10.3 | 24.0 | 1.7 | 22.8 | 68.6*
CCCCCc1cc(=O)oc2c(C(CCN3CCCC(C)C3)c3ccc(OC)cc3)c(OC)cc(OC)c12 (stereo unspecified) | 1.1 | 4.6 | 7.2 | 40.0* | 6.1
CCCCNc1nc(NCc2ccccc2)nc2ccccc12 | · | · | · | 77.7* | 91.9*
Cc1ccccc1CN1[C@@H](C)[C@H](c2ccccc2)Oc2cccc(NCC(C)C)c2S1(=O)=O | · | · | · | 1.0 | -19.8

Bioassay records (PubChem BioAssay)
